Experimental data published in ChEMBL document CHEMBL1144889 (J Med Chem, 2003).

What was measured:
Progesterone receptor = target: T1, Progesterone receptor (Homo sapiens, UniProt P06401); assay: Displacement of [3H]progesterone from human Progesterone receptor A
T1 sequence (P06401 whole entry): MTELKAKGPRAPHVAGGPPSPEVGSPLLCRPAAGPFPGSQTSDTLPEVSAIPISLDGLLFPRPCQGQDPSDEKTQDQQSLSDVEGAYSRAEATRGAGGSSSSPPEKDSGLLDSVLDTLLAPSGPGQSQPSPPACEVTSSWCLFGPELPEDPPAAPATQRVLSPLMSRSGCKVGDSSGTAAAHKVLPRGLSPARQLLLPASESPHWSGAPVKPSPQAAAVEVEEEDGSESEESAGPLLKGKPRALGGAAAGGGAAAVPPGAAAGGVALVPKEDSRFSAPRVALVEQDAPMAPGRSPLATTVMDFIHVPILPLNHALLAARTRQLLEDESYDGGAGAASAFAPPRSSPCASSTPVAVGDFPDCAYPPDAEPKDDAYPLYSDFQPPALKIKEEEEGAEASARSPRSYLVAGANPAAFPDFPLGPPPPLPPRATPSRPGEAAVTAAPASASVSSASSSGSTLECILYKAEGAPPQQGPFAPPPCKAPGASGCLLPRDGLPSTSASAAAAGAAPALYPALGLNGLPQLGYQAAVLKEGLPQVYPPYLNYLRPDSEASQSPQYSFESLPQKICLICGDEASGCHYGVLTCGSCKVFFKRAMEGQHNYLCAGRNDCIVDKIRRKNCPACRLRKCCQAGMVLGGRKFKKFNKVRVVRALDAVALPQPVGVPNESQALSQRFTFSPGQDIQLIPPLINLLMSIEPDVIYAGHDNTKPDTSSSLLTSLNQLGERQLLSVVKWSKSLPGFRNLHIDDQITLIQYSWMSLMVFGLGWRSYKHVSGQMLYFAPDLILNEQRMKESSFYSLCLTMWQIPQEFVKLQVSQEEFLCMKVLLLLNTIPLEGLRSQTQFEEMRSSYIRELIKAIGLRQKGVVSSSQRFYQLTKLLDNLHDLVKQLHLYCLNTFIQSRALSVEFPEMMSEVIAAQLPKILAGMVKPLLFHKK

Glucocorticoid receptor [1] = target: T2, Glucocorticoid receptor (Homo sapiens, UniProt P04150); assay: Transcriptional repression in HepG2 cells expressing human glucocorticoid receptor; type: functional, cell-based
T2 sequence (P04150 whole entry): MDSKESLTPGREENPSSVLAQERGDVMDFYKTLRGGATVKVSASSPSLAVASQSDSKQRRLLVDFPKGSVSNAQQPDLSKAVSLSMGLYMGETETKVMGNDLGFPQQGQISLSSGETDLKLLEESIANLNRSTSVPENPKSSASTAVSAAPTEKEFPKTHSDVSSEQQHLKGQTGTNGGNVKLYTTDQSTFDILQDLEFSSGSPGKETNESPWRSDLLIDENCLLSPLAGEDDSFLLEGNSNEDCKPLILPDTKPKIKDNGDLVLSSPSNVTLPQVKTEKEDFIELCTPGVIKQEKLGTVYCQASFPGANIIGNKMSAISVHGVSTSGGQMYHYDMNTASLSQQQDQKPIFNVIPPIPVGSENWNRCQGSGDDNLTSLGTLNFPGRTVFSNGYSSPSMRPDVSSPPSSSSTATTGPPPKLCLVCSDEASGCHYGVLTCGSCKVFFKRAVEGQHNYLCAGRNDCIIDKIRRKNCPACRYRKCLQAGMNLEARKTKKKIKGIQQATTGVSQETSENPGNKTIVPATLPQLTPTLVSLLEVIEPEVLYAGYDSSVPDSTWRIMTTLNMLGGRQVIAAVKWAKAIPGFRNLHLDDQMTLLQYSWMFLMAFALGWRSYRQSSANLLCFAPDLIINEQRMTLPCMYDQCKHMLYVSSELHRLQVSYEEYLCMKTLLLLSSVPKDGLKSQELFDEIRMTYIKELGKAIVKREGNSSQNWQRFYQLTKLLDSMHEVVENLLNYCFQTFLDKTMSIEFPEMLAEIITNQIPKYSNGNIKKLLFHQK

[2] = Binding affinity towards estradiol receptor (Estrogen receptor); design: species or system Homo sapiens
Summary of the method: (§1)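 Competition radioligand binding; tracers [3H]aldosterone (MR) and [3H]estradiol (ER). Bound ligand collected on hydroxyapatite, washed with ice-cold buffer, counted by scintillation. IC50 obtained from Hill analysis of binding curves, Ki from Cheng-Prusoff. Mean of two experiments in triplicate, single triplicate run, or ≥3 experiments in triplicate.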

Androgen receptor = target: T3, Androgen receptor (Homo sapiens, UniProt P10275); assay: Binding affinity towards testosterone receptor
T3 sequence (P10275 whole entry): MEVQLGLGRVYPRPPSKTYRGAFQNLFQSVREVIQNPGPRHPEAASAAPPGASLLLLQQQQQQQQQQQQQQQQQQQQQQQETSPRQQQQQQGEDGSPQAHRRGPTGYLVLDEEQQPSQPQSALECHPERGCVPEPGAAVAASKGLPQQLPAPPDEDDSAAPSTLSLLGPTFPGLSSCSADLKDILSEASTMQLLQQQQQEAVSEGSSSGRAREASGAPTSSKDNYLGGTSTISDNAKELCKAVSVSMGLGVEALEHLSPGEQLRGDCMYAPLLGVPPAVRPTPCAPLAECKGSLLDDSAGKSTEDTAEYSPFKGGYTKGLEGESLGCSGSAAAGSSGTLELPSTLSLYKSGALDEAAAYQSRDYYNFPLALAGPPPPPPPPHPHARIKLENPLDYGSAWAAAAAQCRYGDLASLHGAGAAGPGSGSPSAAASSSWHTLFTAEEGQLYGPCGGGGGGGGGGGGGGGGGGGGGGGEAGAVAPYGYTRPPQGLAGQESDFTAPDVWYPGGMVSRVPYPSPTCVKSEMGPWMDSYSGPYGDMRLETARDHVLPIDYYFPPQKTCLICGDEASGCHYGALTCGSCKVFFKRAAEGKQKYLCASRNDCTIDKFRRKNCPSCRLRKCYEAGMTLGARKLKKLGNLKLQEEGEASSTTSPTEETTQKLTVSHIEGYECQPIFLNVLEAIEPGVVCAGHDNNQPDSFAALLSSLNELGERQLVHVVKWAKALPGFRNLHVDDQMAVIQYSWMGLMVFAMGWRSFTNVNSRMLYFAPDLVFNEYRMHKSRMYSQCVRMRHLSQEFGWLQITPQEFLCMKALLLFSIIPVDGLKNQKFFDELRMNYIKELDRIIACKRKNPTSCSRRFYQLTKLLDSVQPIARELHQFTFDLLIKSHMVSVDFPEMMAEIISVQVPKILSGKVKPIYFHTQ

[3] = target: T4, Glucocorticoid receptor (Homo sapiens) (UniProt P04150); assay: Transcriptional activation in CV-1 cells expressing human glucocorticoid receptor compared to Dexamethasone; type: functional, cell-based
T4 sequence (whole entry): T2 sequence (P04150 whole entry)
Summary of the method: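 GRE activation co-transfection in CV-1 cells: hGR receptor plasmid plus a luciferase reporter driven by part of the MMTV promoter (four GRE sites, no known AP-1 or NFκB affinity). Full seven-point, half-log concentration-response curves run in triplicate. EC50 is the concentration at half-maximal response; efficacy is given as % of the dexamethasone maximal response.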

Glucocorticoid receptor [4] = target: T2, Glucocorticoid receptor; assay: Transcriptional activation in CV-1 cells expressing human glucocorticoid receptor; type: functional, cell-based
Summary of the method: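 Cotransfection of an hGR receptor plasmid with a luciferase reporter driven by the MMTV promoter (four GREs) in CV-1 cells. Seven-point half-log concentration-response curves. EC50 taken as half-maximal response. Efficacy expressed as % of the dexamethasone maximum. Mean of two experiments in triplicate, single triplicate run, or ≥3 experiments in triplicate.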

[5] = Binding affinity towards aldosterone receptor (Mineralocorticoid receptor); design: species or system Homo sapiens; summary of the method: as §1
Rattus norvegicus = assay: Reduction in carrageenan induced paw edema in rat after oral dose; type: functional
Summary of the method: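 Sprague-Dawley rats dosed orally, then given carrageenan into the hind paw. Edema read at 3 h as the increase in paw volume. ED50 dose calculated from dose-dependent inhibition of edema.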

Glucocorticoid receptor [6] = target: T2, Glucocorticoid receptor; assay: Binding affinity towards human glucocorticoid receptor (GR) was determined using [3H]dexamethasone as radioligand in […] cells; type: cell-based

SMILES | Ki (Progesterone receptor) | EC50 (Glucocorticoid receptor [1]) | Ki [2] | Ki (Androgen receptor) | Efficacy [3] | EC50 (Glucocorticoid receptor [4]) | Ki [5] | ED50 (Rattus norvegicus) | Ki (Glucocorticoid receptor [6])
C=CCC1Oc2c(Br)cc(O)c(Cl)c2-c2ccc3c(c21)C(C)=CC(C)(C)N3 (stereo unspecified) | 22 nM | – | – | – | – | – | – | – | –
C=CCC1Oc2cccc(Cl)c2-c2ccc3c(c21)C(C)=CC(C)(C)N3 (stereo unspecified) | – | 45 nM | – | – | – | – | – | – | –
C=CCC1Oc2c(Br)ccc(OC)c2-c2ccc3c(c21)C(C)=CC(C)(C)N3 (stereo unspecified) | > 5000 nM | 59 nM | – | – | – | – | – | – | –
C=CCC1Oc2cccc(SC)c2-c2ccc3c(c21)C(C)=CC(C)(C)N3 (stereo unspecified) | – | 18 nM | > 1000 nM | 2460 nM | 60% | 123 nM | 93.8 nM | – | –
C=CCC1Oc2cccc(C#N)c2-c2ccc3c(c21)C(C)=CC(C)(C)N3 (stereo unspecified) | – | 60 nM | > 1000 nM | > 5000 nM | 87% | 195 nM | > 5000 nM | – | –
C=CCC1Oc2cccc(OC(F)F)c2-c2ccc3c(c21)C(C)=CC(C)(C)N3 (stereo unspecified) | 349 nM | 18 nM | > 1000 nM | 96.3 nM | 70% | 35 nM | 35.8 nM | 21 mg/kg | 2.2 nM
C#CCOc1cccc2c1-c1ccc3c(c1C(CC=C)O2)C(C)=CC(C)(C)N3 (stereo unspecified) | – | 270 nM | – | – | 9% | > 300 nM | – | – | 4.2 nM
C#CCOc1ccc2c(c1OC)-c1ccc3c(c1C(CC=C)O2)C(C)=CC(C)(C)N3 (stereo unspecified) | – | 160 nM | – | – | – | – | – | – | –
C=CCC1Oc2cccc(NC)c2-c2ccc3c(c21)C(C)=CC(C)(C)N3 (stereo unspecified) | 2920 nM | 19 nM | > 1000 nM | 2590 nM | 60% | 32 nM | 251 nM | – | 7 nM
C=CCC1Oc2ccc(O)c(OC)c2-c2ccc3c(c21)C(C)=CC(C)(C)N3 (stereo unspecified) | 150 nM | 14 nM | – | – | – | – | – | 16 mg/kg | –
C=CCC1Oc2ccc(C(=O)OC)c(OC)c2-c2ccc3c(c21)C(C)=CC(C)(C)N3 (stereo unspecified) | – | 100 nM | – | – | – | – | – | – | –
C=CCOc1ccc2c(c1OC)-c1ccc3c(c1C(CC=C)O2)C(C)=CC(C)(C)N3 (stereo unspecified) | – | 140 nM | – | – | – | – | – | – | –
C=CCC1Oc2cccc(C=C)c2-c2ccc3c(c21)C(C)=CC(C)(C)N3 (stereo unspecified) | 435 nM | 12 nM | > 1000 nM | 239 nM | 50% | 17 nM | 57 nM | – | 4.4 nM
C=CCC1Oc2cccc(CO)c2-c2ccc3c(c21)C(C)=CC(C)(C)N3 (stereo unspecified) | – | 19 nM | > 1000 nM | 1320 nM | 69% | 61 nM | 292 nM | – | 2.3 nM
C[C@]12C=CC(=O)C=C1CCC1[C@@H]2[C@@H](O)C[C@@]2(C)[C@H]1CC[C@]2(O)C(=O)CO (single isomer, unassigned) [PREDNISOLONE] | – | – | > 1000 nM | – | – | – | 37 nM | – | –
C=CCC1Oc2ccccc2-c2ccc3c(c21)C(C)=CC(C)(C)N3 (stereo unspecified) | – | 350 nM | > 1000 nM | > 5000 nM | 2% | > 300 nM | > 5000 nM | – | 33.8 nM
C#Cc1cccc2c1-c1ccc3c(c1C(CC=C)O2)C(C)=CC(C)(C)N3 (stereo unspecified) | 2400 nM | 59 nM | > 1000 nM | 650 nM | 92% | 130 nM | 350 nM | – | 6.9 nM
C=CCC1Oc2ccc(Br)c(OC)c2-c2ccc3c(c21)C(C)=CC(C)(C)N3 (stereo unspecified) | 34 nM | 82 nM | – | – | – | – | – | – | –
C=CCC1Oc2c(C)ccc(OC)c2-c2ccc3c(c21)C(C)=CC(C)(C)N3 (stereo unspecified) | > 5000 nM | 81 nM | – | – | – | – | – | – | –
C=CCC1Oc2ccc(OC)c(OC)c2-c2ccc3c(c21)C(C)=CC(C)(C)N3 (stereo unspecified) | – | 120 nM | – | – | – | – | – | – | –
C=CCC1Oc2ccc(CO)c(OC)c2-c2ccc3c(c21)C(C)=CC(C)(C)N3 (stereo unspecified) | 100 nM | 53 nM | – | – | – | – | – | – | 6.6 nM
C=CCC1Oc2ccc(OCC#N)c(OC)c2-c2ccc3c(c21)C(C)=CC(C)(C)N3 (stereo unspecified) | 3080 nM | 130 nM | – | – | – | – | – | – | 51 nM
C=CCC1Oc2cccc(OC)c2-c2ccc3c(c21)C(C)=CC(C)(C)N3 (stereo unspecified) [AL-43] | – | – | > 1000 nM | 1230 nM | 68% | – | 46 nM | 15 mg/kg | –
C=CCC1Oc2cccc(O)c2-c2ccc3c(c21)C(C)=CC(C)(C)N3 (stereo unspecified) | – | 250 nM | > 1000 nM | 2060 nM | 29% | 550 nM | 1370 nM | – | 27.6 nM
C=CCC1Oc2ccc(O)c(Cl)c2-c2ccc3c(c21)C(C)=CC(C)(C)N3 (stereo unspecified) | – | 5 nM | – | – | – | – | – | 15 mg/kg | –
C=CCC1Oc2ccc(Cl)c(OC)c2-c2ccc3c(c21)C(C)=CC(C)(C)N3 (stereo unspecified) | 29 nM | 94 nM | – | – | – | – | – | – | 5.42 nM
C=CCC1Oc2c(C=C)ccc(OC)c2-c2ccc3c(c21)C(C)=CC(C)(C)N3 (stereo unspecified) | 450 nM | 156 nM | – | – | – | – | – | – | 34 nM
